Measurements taken from ChEMBL document CHEMBL3734652, “Pyrrolo[3,4-c]pyridine-1,3(2H)-diones: A Novel Antimycobacterial Class Targeting Mycobacterial Respiration” (J Med Chem, 2015).
Values after ≈ are worked out from the molar mass of the structure shown.

Tests used:
[1] = tested on: Mycobacterium tuberculosis; experiment: Antimicrobial activity against GFP expressing recombinant Mycobacterium tuberculosis H37RvMA under 7H9 medium assessed as growth inhibition after 14 days by broth microdilution method; type: functional; settings: 336 h
[2] = Octanol-phosphate buffer partition coefficient, log D of the compound at 100 uM at pH 7.4 after 3 hrs by shake flask method; type: physicochemical
[3] = Half life in human plasma at 0.1 uM by LC-MS/MS method; type: ADME, cell-free
[4] = Kinetic solubility in FaSSIF at pH 6.5 after 2 hours at 25 degC by shake flask method; type: physicochemical; settings: read-out: Kinetic_solubility
[5] = Intrinsic clearance in mouse liver microsomes assessed per mg of protein at 0.1 uM by LC-MS/MS method in presence or absence of NADPH; type: ADME
[6] = tested on: Mycobacterium tuberculosis; experiment: Antimicrobial activity against GFP expressing recombinant Mycobacterium tuberculosis H37RvMA under GAST/Fe medium assessed as growth inhibition after 14 days by broth microdilution method; type: functional; settings: 336 h
Liver microsome [7] = experiment: Intrinsic clearance in human liver microsomes assessed per mg of protein at 0.1 uM by LC-MS/MS method in presence or absence of NADPH; type: ADME
Vero = experiment: Cytotoxicity against African green monkey Vero cells assessed as cell viability by MTT assay; type: cell-based; settings: Chlorocebus sabaeus
Method in brief: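 VERO kidney epithelial cells from African green monkey were exposed to compounds at concentrations up to 100 μM, and IC₅₀ was reported.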

[8] = Metabolic stability in human liver S9 fractions assessed as residual compound at 0.1 uM after 40 mins by LC-MS/MS method in presence or absence of NADPH; type: ADME; settings: read-out: Stability
[9] = tested on: Mycobacterium tuberculosis; experiment: Antimicrobial activity against Mycobacterium tuberculosis H37RvMA under GAST/Fe medium assessed as growth inhibition after 14 days by alamar blue assay; type: functional; settings: 336 h
Method in brief: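 Broth microdilution in GAST/Fe medium against fully virulent Mtb H37RvMa or its derived strains (cytochrome bd oxidase deletion ΔcydKO; qcrB Ala317Thr point mutant). Plates were incubated 14 days, growth was read by Alamar Blue, and MIC90 was taken as the potency value.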

Liver microsome [10] = experiment: Intrinsic clearance in rat liver microsomes assessed per mg of protein at 0.1 uM by LC-MS/MS method in presence or absence of NADPH; type: ADME
[11] = tested on: Mycobacterium tuberculosis; experiment: Antimicrobial activity against clinical isolates of Mycobacterium tuberculosis SAWC 2371 Haarlem under 7H9 medium assessed as growth inhibition after 14 days by alamar blue assay; type: functional; settings: 336 h
[12] = tested on: Mycobacterium tuberculosis; experiment: Antimicrobial activity against clinical isolates of Mycobacterium tuberculosis SAWC 3906 Atyp-beijing under 7H9 medium assessed as growth inhibition after 14 days by alamar blue assay; type: functional; settings: 336 h
[13] = tested on: Mycobacterium tuberculosis; experiment: Antimicrobial activity against clinical isolates of Mycobacterium tuberculosis SAWC 3933 LCC under 7H9 medium assessed as growth inhibition after 14 days by alamar blue assay; type: functional; settings: 336 h
[14] = tested on: Mycobacterium tuberculosis; experiment: Antimicrobial activity against clinical isolates of Mycobacterium tuberculosis SAWC 3385 Cas1/Delhi under 7H9 medium assessed as growth inhibition after 14 days by alamar blue assay; type: functional; settings: 336 h
[15] = Tmax in anesthetized C57/BL6 mouse at 5 mg/kg, iv co-administered with amino-benzotriazole by LC-MS method; type: ADME, organism-based; settings: in vivo
Method in brief: (§1)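 C57/BL6 mice were given a single dose of 5 mg/kg iv or 20 mg/kg po. Each dose was tested alone and co-dosed with aminobenzotriazole, a nonspecific cytochrome P450 inhibitor. Plasma exposure was followed, and each parameter is the mean of three animals.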

[16] = Cmax in C57/BL6 mouse at 20 mg/kg, po co-administered with amino-benzotriazole by LC-MS method; type: ADME, organism-based; design: dose 20 mg/kg, route oral; settings: in vivo; method in brief: as §1
[17] = Total clearance in anesthetized C57/BL6 mouse at 5 mg/kg, iv co-administered with amino-benzotriazole by LC-MS method; type: ADME, organism-based; settings: in vivo; method in brief: as §1
[18] = AUC (0 to infinity) in anesthetized C57/BL6 mouse at 5 mg/kg, iv co-administered with amino-benzotriazole by LC-MS method; type: ADME, organism-based; design: dose 5 mg/kg, route intravenous, time infinity; settings: in vivo; method in brief: as §1
[19] = Tmax in C57/BL6 mouse at 20 mg/kg, po by LC-MS method; type: ADME, organism-based; settings: in vivo; method in brief: as §1
[20] = Oral bioavailability in C57/BL6 mouse at 20 mg/kg by LC-MS method; type: ADME, organism-based; settings: in vivo; method in brief: as §1
[21] = Plasma protein binding in human at 5 uM preincubated for 1 hr by LC-MS/MS method; type: ADME, cell-free; settings: read-out: PPB (converted)
[22] = AUC (0 to infinity) in anesthetized C57/BL6 mouse at 5 mg/kg, iv by LC-MS method; type: ADME, organism-based; design: dose 5 mg/kg, route intravenous, time infinity; settings: in vivo; method in brief: as §1
[23] = Cmax in anesthetized C57/BL6 mouse at 5 mg/kg, iv co-administered with amino-benzotriazole by LC-MS method; type: ADME, organism-based; design: dose 5 mg/kg, route intravenous; settings: in vivo; method in brief: as §1
[24] = Volume of distribution in anesthetized C57/BL6 mouse at 5 mg/kg, iv by LC-MS method; type: ADME, organism-based; settings: in vivo; method in brief: as §1
[25] = Oral bioavailability in C57/BL6 mouse at 20 mg/kg co-administered with amino-benzotriazole by LC-MS method; type: ADME, organism-based; settings: in vivo; method in brief: as §1
[26] = Tmax in C57/BL6 mouse at 20 mg/kg, po co-administered with amino-benzotriazole by LC-MS method; type: ADME, organism-based; settings: in vivo; method in brief: as §1
[27] = Tmax in anesthetized C57/BL6 mouse at 5 mg/kg, iv by LC-MS method; type: ADME, organism-based; settings: in vivo; method in brief: as §1
Mus musculus = experiment: Ratio of AUC (0 to infinity) in C57/BL6 mouse at 20 mg/kg, po co-administered with amino-benzotriazole to AUC (0 to infinity) in C57/BL6 mouse at 20 mg/kg, po without co-administration of amino-benzotriazole; type: ADME, organism-based; settings: in vivo
[28] = Apparent half-life in C57/BL6 mouse at 20 mg/kg, po co-administered with amino-benzotriazole by LC-MS method; type: ADME, organism-based; settings: in vivo, read-out: t1/2(app) (converted); method in brief: as §1
[29] = AUC (0 to infinity) in C57/BL6 mouse at 20 mg/kg, po by LC-MS method; type: ADME, organism-based; design: dose 20 mg/kg, route oral, time infinity; settings: in vivo; method in brief: as §1
[30] = Cmax in C57/BL6 mouse at 20 mg/kg, po by LC-MS method; type: ADME, organism-based; design: dose 20 mg/kg, route oral; settings: in vivo; method in brief: as §1
[31] = Volume of distribution in anesthetized C57/BL6 mouse at 5 mg/kg, iv co-administered with amino-benzotriazole by LC-MS method; type: ADME, organism-based; settings: in vivo; method in brief: as §1
[32] = Ratio of Cmax in C57/BL6 mouse at 20 mg/kg, po co-administered with amino-benzotriazole to MIC90 for Mycobacterium tuberculosis H37RvMA in GAST/Fe medium
[33] = Apparent half-life in anesthetized C57/BL6 mouse at 5 mg/kg, iv co-administered with amino-benzotriazole by LC-MS method; type: ADME, organism-based; settings: in vivo, read-out: t1/2(app) (converted); method in brief: as §1
[34] = Apparent half-life in C57/BL6 mouse at 20 mg/kg, po by LC-MS method; type: ADME, organism-based; settings: in vivo, read-out: t1/2(app) (converted); method in brief: as §1
[35] = AUC (0 to infinity) in C57/BL6 mouse at 20 mg/kg, po co-administered with amino-benzotriazole by LC-MS method; type: ADME, organism-based; design: dose 20 mg/kg, route oral, time infinity; settings: in vivo; method in brief: as §1
[36] = Total clearance in anesthetized C57/BL6 mouse at 5 mg/kg, iv by LC-MS method; type: ADME, organism-based; settings: in vivo; method in brief: as §1
[37] = Cmax in anesthetized C57/BL6 mouse at 5 mg/kg, iv by LC-MS method; type: ADME, organism-based; design: dose 5 mg/kg, route intravenous; settings: in vivo; method in brief: as §1
[38] = Apparent half-life in anesthetized C57/BL6 mouse at 5 mg/kg, iv by LC-MS method; type: ADME, organism-based; settings: in vivo, read-out: t1/2(app) (converted); method in brief: as §1

Structure (SMILES): Cc1noc(-c2nc(C)c3c(c2N)C(=O)N(Cc2cccc(OC(F)(F)F)c2)C3=O)n1
- MIC90 [1]: > 20 µM
- logD at 3 h, 100 µM [2]: 3.64
- half-life at 0.1 µM [3]: > 6 h
- solubility kinetic at 2 h [4]: 6.3 µM (≈ 2.73 µg/mL)
- CLint [5]: 65.7 µL/min/mg
- MIC90 [6]: 0.052 µM
- CLint (Liver microsome [7]): 15.4 µL/min/mg
- IC50 (Vero): > 100 µM
- remaining at 40 min, 0.1 µM [8]: 93%
- MIC90 [9]: 0.0637 µM (≈ 0.0276 µg/mL)
- CLint (Liver microsome [10]): 32.4 µL/min/mg

Structure (SMILES): COc1cccc(CN2C(=O)c3c(C)nc(-c4nc(C)no4)c(N)c3C2=O)c1
- solubility kinetic at 2 h [4]: < 5 µM
- MIC90 [11]: 0.3 µM (≈ 0.114 µg/mL)
- MIC90 [12]: 0.075 µM (≈ 0.0285 µg/mL)
- MIC90 [13]: 0.15 µM (≈ 0.0569 µg/mL)
- MIC90 [14]: 0.075 µM (≈ 0.0285 µg/mL)
- MIC90 [9]: < 0.156 µM

Structure (SMILES): Cc1noc(-c2nc(C)c3c(c2N)C(=O)N(Cc2cccc(Cl)c2)C3=O)n1
- Tmax [15]: 0.17 h
- Cmax [16]: 167 nM
- clearance [17]: 94.5 mL/min/kg
- AUC(0-inf) [18]: 2.65 µM·h
- MIC90 [1]: > 20 µM
- Tmax [19]: 1 h
- bioavailability [20]: 2%
- fraction unbound at 1 h, 5 µM [21]: 0.033
- logD at 3 h, 100 µM [2]: 3.34
- half-life at 0.1 µM [3]: 1.03 h
- solubility kinetic at 2 h [4]: 72 µM (≈ 27.6 µg/mL)
- AUC(0-inf) [22]: 1.27 µM·h
- Cmax [23]: 1530 nM
- CLint [5]: < 11.6 µL/min/mg
- Vd [24]: 104 L/kg
- bioavailability [25]: 26%
- Tmax [26]: 0.5 h
- Tmax [27]: 0.17 h
- MIC90 [11]: 0.6 µM (≈ 0.23 µg/mL)
- Ratio AUC (Mus musculus): 10
- half-life [28]: 3.39 h
- MIC90 [12]: 0.15 µM (≈ 0.0576 µg/mL)
- AUC(0-inf) [29]: 0.133 µM·h
- MIC90 [13]: 0.15 µM (≈ 0.0576 µg/mL)
- MIC90 [6]: 0.065 µM
- CLint (Liver microsome [7]): < 11.6 µL/min/mg
- Cmax [30]: 33 nM
- Vd [31]: 53.1 L/kg
- IC50 (Vero): > 100 µM
- MIC90 [14]: 0.6 µM (≈ 0.23 µg/mL)
- Ratio [32]: 2
- remaining at 40 min, 0.1 µM [8]: 97%
- half-life [33]: 7.31 h
- MIC90 [9]: < 0.156 µM
- half-life [34]: 2.19 h
- AUC(0-inf) [35]: 1.33 µM·h
- clearance [36]: 171 mL/min/kg
- Cmax [37]: 622 nM
- half-life [38]: 7.01 h
- CLint (Liver microsome [10]): < 11.6 µL/min/mg
